Results as given in ChEMBL document CHEMBL1121813, “Dihydrochalcone sweeteners. A study of the atypical temporal phenomena” (1981).

Tests used:
Assay type in all cases: functional
Homo sapiens [1] = species: Homo sapiens; test: Sweet character at a concentration of 497 ppm (mean value)
Homo sapiens [2] = species: Homo sapiens; test: Intensity calculated on a molar basis relative to a 0.25 M sucrose solution at a concentration of 497 ppm (mean value)
In short: (§1)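 Trained human judges tasted aqueous solutions of the test compound; compounds were first required to be ≥95 weight percent pure and free of mutagenicity (five Salmonella typhimurium strains, ± microsomal activation) and of single oral dose mouse toxicity. Molar intensity I_m = perceived intensity × (0.25 M sucrose / compound molar concentration). The mean is reported with 2S_m limits; outliers were rejected at 95% confidence by t-value.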

Homo sapiens [3] = species: Homo sapiens; test: Sweet / Bitter character at a concentration of 497 ppm (mean value); 0/100
Homo sapiens [4] = species: Homo sapiens; test: Experimentally determined perceived intensity of compound at a concentration of 497 ppm (mean value)
In short: (§2)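 Trained human sensory panel of judges tasted aqueous solutions of the compound. Samples had to be ≥95 weight % pure (HPLC, proton titration, Karl Fischer), non-mutagenic in five Salmonella typhimurium strains with and without microsomal activation, and non-toxic in a single-oral-dose mouse test. Perceived intensity (Ip) was read from time–intensity curves at 4- or 6-s intervals and averaged. Outliers at the 95% level were rejected by t-value. Values reported as mean (2Sm).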

Homo sapiens [5] = species: Homo sapiens; test: Other taste character at a concentration of 497 ppm (mean value)
In short: (§3)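 Trained human sensory panel (Swartz method) tasted dilute aqueous solutions of the compounds, which had to be ≥95 weight percent pure and free of mutagenicity and toxicity. Taste character is reported as the mean value with 2S_m limits. Data deviating excessively at the 95% confidence level were rejected by the t-value method.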

Homo sapiens [6] = species: Homo sapiens; test: Percentage of judgments reporting an aftertaste at a concentration of 497 ppm and character thereof
Homo sapiens [7] = species: Homo sapiens; test: Number of taste judgments per compound
Homo sapiens [8] = species: Homo sapiens; test: Intensity calculated on a weight basis relative to an 85500 ppm sucrose solution at a concentration of 497 ppm (mean value)
In short: (§4)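 Trained human panel tasted aqueous solutions of purity-checked (≥95 weight percent) compounds cleared for mutagenicity and mouse oral toxicity. Weight-basis intensity I_w = perceived intensity × (85500 ppm sucrose / compound concentration in ppm). The mean is reported with 2S_m limits; data deviating excessively at 95% confidence were rejected by the t-value method.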

Homo sapiens [9] = species: Homo sapiens; test: Sour character at a concentration of 497 ppm (mean value)
Homo sapiens [10] = species: Homo sapiens; test: Bitter character at a concentration of 497 ppm (mean value)
In short: (§5)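 Trained human panel tasted aqueous solutions. Each judge reported whether there was an aftertaste and its character (sweet, bitter or bitter-sweet). The value is the percentage of judgments reporting a bitter aftertaste.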

Homo sapiens [11] = species: Homo sapiens; test: Salty character at a concentration of 497 ppm (mean value)
Homo sapiens [12] = species: Homo sapiens; test: Sweet character at a concentration of 251 ppm (mean value); in short: as §3
Homo sapiens [13] = species: Homo sapiens; test: Percentage of judgments reporting an aftertaste at a concentration of 251 ppm and character thereof
In short: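 Trained human sensory panel; compounds tasted in aqueous solution. Before panel work, compounds had to be ≥95 weight percent pure (HPLC, proton titration, Karl Fischer) and free of mutagenicity (five Salmonella typhimurium strains, ± microsomal activation) and single oral dose mouse toxicity. Value is the percentage of judgments reporting an aftertaste, with its character recorded as sweet, bitter or bitter-sweet.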

Homo sapiens [14] = species: Homo sapiens; test: Intensity calculated on a weight basis relative to an 85500 ppm sucrose solution at a concentration of 251 ppm (mean value); in short: as §4
Homo sapiens [15] = species: Homo sapiens; test: Salty character at a concentration of 251 ppm (mean value); in short: as §3
Homo sapiens [16] = species: Homo sapiens; test: Sour character at a concentration of 251 ppm (mean value); in short: as §3
Homo sapiens [17] = species: Homo sapiens; test: Experimentally determined perceived intensity of compound at a concentration of 251 ppm (mean value); in short: as §2
Homo sapiens [18] = species: Homo sapiens; test: Bitter character at a concentration of 251 ppm (mean value); in short: as §5
Homo sapiens [19] = species: Homo sapiens; test: Sweet / Bitter character at a concentration of 251 ppm (mean value); […]
Homo sapiens [20] = species: Homo sapiens; test: Other taste character at a concentration of 251 ppm (mean value); in short: as §3
Homo sapiens [21] = species: Homo sapiens; test: Intensity calculated on a molar basis relative to a 0.25 M sucrose solution at a concentration of 251 ppm (mean value); in short: as §1
Homo sapiens [22] = species: Homo sapiens; test: Other taste character at a concentration of 250 ppm (mean value); in short: as §3
Homo sapiens [23] = species: Homo sapiens; test: Salty character at a concentration of 250 ppm (mean value); in short: as §3
Homo sapiens [24] = species: Homo sapiens; test: Intensity calculated on a weight basis relative to an 85500 ppm sucrose solution at a concentration of 250 ppm (mean value); in short: as §4
Homo sapiens [25] = species: Homo sapiens; test: Sweet character at a concentration of 250 ppm (mean value); in short: as §3
Homo sapiens [26] = species: Homo sapiens; test: Sweet / Bitter character at a concentration of 250 ppm (mean value); 0/100
Homo sapiens [27] = species: Homo sapiens; test: Sour character at a concentration of 250 ppm (mean value); in short: as §3
Homo sapiens [28] = species: Homo sapiens; test: Percentage of judgments reporting an aftertaste at a concentration of 250 ppm and character thereof
In short: (§6)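 Trained judges tasted aqueous solutions of the compounds, which had to be ≥95 weight percent pure and to have passed mutagenicity and single oral dose toxicity screening. The value is the percentage of panel judgments reporting an aftertaste. Where given, its character is recorded as sweet, bitter or bitter-sweet.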

Homo sapiens [29] = species: Homo sapiens; test: Experimentally determined perceived intensity of compound at a concentration of 250 ppm (mean value); in short: as §2
Homo sapiens [30] = species: Homo sapiens; test: Bitter character at a concentration of 250 ppm (mean value); in short: as §5
Homo sapiens [31] = species: Homo sapiens; test: Intensity calculated on a molar basis relative to a 0.25 M sucrose solution at a concentration of 250 ppm (mean value); in short: as §1
Homo sapiens [32] = species: Homo sapiens; test: Percentage of judgments reporting an aftertaste at a concentration of 1013 ppm and character thereof; in short: as §6
Homo sapiens [33] = species: Homo sapiens; test: Sweet / Bitter character at a concentration of 1013 ppm (mean value); 28/72
Homo sapiens [34] = species: Homo sapiens; test: Intensity calculated on a weight basis relative to an 85500 ppm sucrose solution at a concentration of 1013 ppm (mean value); in short: as §4
Homo sapiens [35] = species: Homo sapiens; test: Intensity calculated on a molar basis relative to a 0.25 M sucrose solution at a concentration of 1013 ppm (mean value); in short: as §1
Homo sapiens [36] = species: Homo sapiens; test: Sweet character at a concentration of 1013 ppm (mean value)
Homo sapiens [37] = species: Homo sapiens; test: Salty character at a concentration of 1013 ppm (mean value)
Homo sapiens [38] = species: Homo sapiens; test: Bitter character at a concentration of 1013 ppm (mean value); in short: as §5
Homo sapiens [39] = species: Homo sapiens; test: Other taste character at a concentration of 1013 ppm (mean value)
In short: (§7)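 Trained human panel tasted aqueous solutions of each compound. Aftertaste is scored as the percentage of judgments reporting one, with its character coded sweet (s), bitter (b) or bitter-sweet (bs).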

Homo sapiens [40] = species: Homo sapiens; test: Experimentally determined perceived intensity of compound at a concentration of 1013 ppm (mean value); in short: as §2
Homo sapiens [41] = species: Homo sapiens; test: Sour character at a concentration of 1013 ppm (mean value)
Homo sapiens [42] = species: Homo sapiens; test: Experimentally determined perceived intensity of compound at a concentration of 1001 ppm (mean value); in short: as §2
Homo sapiens [43] = species: Homo sapiens; test: Percentage of judgments reporting an aftertaste at a concentration of 1001 ppm and character thereof; Sweet; in short: as §6
Homo sapiens [44] = species: Homo sapiens; test: Bitter character at a concentration of 1001 ppm (mean value); in short: as §5
Homo sapiens [45] = species: Homo sapiens; test: Intensity calculated on a molar basis relative to a 0.25 M sucrose solution at a concentration of 1001 ppm (mean value)
In short: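 Panel-derived mean perceived intensity (Ip) converted to a molar basis by Im = Ip × (0.25 M / Y), where Y is the compound's molar concentration. Reference is a 0.25 M sucrose solution. Reported with limits of 2Sm.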

Homo sapiens [46] = species: Homo sapiens; test: Sour character at a concentration of 1001 ppm (mean value)
Homo sapiens [47] = species: Homo sapiens; test: Salty character at a concentration of 1001 ppm (mean value)
Homo sapiens [48] = species: Homo sapiens; test: Sweet character at a concentration of 1001 ppm (mean value)
Homo sapiens [49] = species: Homo sapiens; test: Sweet / Bitter character at a concentration of 1001 ppm (mean value)
Homo sapiens [50] = species: Homo sapiens; test: Intensity calculated on a weight basis relative to an 85500 ppm sucrose solution at a concentration of 1001 ppm (mean value); in short: as §4
Homo sapiens [51] = species: Homo sapiens; test: Other taste character at a concentration of 1001 ppm (mean value); in short: as §7

Structure (SMILES): O=C([O-])COc1cc(O)c(C(=O)CCc2ccc3c(c2)OCO3)c(O)c1.[Na+]
- Taste character (Homo sapiens [1]): 0
- IM (Homo sapiens [2]): 160
- Taste character (Homo sapiens [3]): 0
- IP (Homo sapiens [4]): 0.83
- Taste character (Homo sapiens [5]): 21
- Judgments (Homo sapiens [6]): 100
- Judgments (Homo sapiens [7]): 12
- IW (Homo sapiens [8]): 140
- Taste character (Homo sapiens [9]): 0
- Taste character (Homo sapiens [10]): 79
- Taste character (Homo sapiens [11]): 0

Structure (SMILES): COc1ccc(CCC(=O)c2c(O)cc(OCCCP(=O)([O-])O)cc2O)cc1O.[K+]
- Taste character (Homo sapiens [12]): 80
- Judgments (Homo sapiens [13]): 100
- IW (Homo sapiens [14]): 280
- Taste character (Homo sapiens [15]): 0
- Taste character (Homo sapiens [16]): 0
- IP (Homo sapiens [17]): 0.83
- Taste character (Homo sapiens [18]): 7
- Taste character (Homo sapiens [19]): 92
- Judgments (Homo sapiens [7]): 12
- Taste character (Homo sapiens [20]): 13
- IM (Homo sapiens [21]): 380

Structure (SMILES): O=C(O)CCc1ccc(O)c(O)c1 [DIHYDROCAFFEIC ACID]
- Taste character (Homo sapiens [22]): 9
- Taste character (Homo sapiens [23]): 0
- IW (Homo sapiens [24]): 250
- Taste character (Homo sapiens [25]): 0
- Taste character (Homo sapiens [26]): 0
- Taste character (Homo sapiens [27]): 76
- Judgments (Homo sapiens [28]): 50
- Judgments (Homo sapiens [7]): 8
- IP (Homo sapiens [29]): 0.73
- Taste character (Homo sapiens [30]): 15
- IM (Homo sapiens [31]): 130

Structure (SMILES): COc1ccc(/C=C/C(=O)c2ccc(OCCCS(=O)(=O)[O-])cc2O)cc1O.[K+]
- Judgments (Homo sapiens [32]): 100
- Taste character (Homo sapiens [33]): 28
- IW (Homo sapiens [34]): 38
- IM (Homo sapiens [35]): 50
- Taste character (Homo sapiens [36]): 23
- Taste character (Homo sapiens [37]): 0
- Taste character (Homo sapiens [38]): 59
- Taste character (Homo sapiens [39]): 18
- IP (Homo sapiens [40]): 0.45
- Taste character (Homo sapiens [41]): 0
- Judgments (Homo sapiens [7]): 12

Structure (SMILES): COc1ccc(CCc2noc3cc(OCC(=O)[O-])cc(O)c23)cc1O.[Na+]
- IP (Homo sapiens [42]): 0.38
- Judgments (Homo sapiens [43]): 100
- Taste character (Homo sapiens [44]): 22
- IM (Homo sapiens [45]): 36
- Taste character (Homo sapiens [46]): 0
- Taste character (Homo sapiens [47]): 0
- Taste character (Homo sapiens [48]): 66
- Judgments (Homo sapiens [7]): 12
- Taste character (Homo sapiens [49]): 75
- IW (Homo sapiens [50]): 32
- Taste character (Homo sapiens [51]): 12
